Series [1] has as its system SARS-CoV-2. In words: Antiviral activity against SARS-CoV-2 infected in African green monkey Vero E6 cells assessed as inhibition of viral spread cells preincubated with compound for 1 hr followed by viral infection for 1 hr and later washed with PBS followed by re-incubated with compound for 48 hrs. In kind it is functional, organism-based, Severe acute respiratory syndrome coronavirus 2.

Series [2] relates to SARS-CoV-2. In words: Antiviral activity against SARS-CoV-2 infected in African green monkey Vero E6 cells assessed as inhibition of viral entry cells preincubated with compound for 1 hr followed by viral infection for 1 hr and later washed with PBS followed by re-incubated with compound for 24 hrs. In kind it is functional, organism-based, Severe acute respiratory syndrome coronavirus 2.

In series [3] the test system is Vero C1008. In words: Cytotoxicity against African green monkey Vero E6 cells assessed as reduction in cell survival at 50 uM. As to conditions: chlorocebus sabaeus, vero c1008, 50 µM. In kind it is cell-based.
Series [4] has as its target Replicase polyprotein 1ab (Severe acute respiratory syndrome coronavirus 2) (UniProt P0DTD1). The series can be described thus: Inhibition of SARS-CoV-2 3CLpro using TVLQ-AMC probe as substrate at 50 uM preincubated with enzyme for 5 mins followed by substrate addition and measured after 3 hrs for every 15 mins for 1 hr by FRET assay. The conditions noted are these: time 245.0 min. The method in brief: (§1)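 3CLpro (0.4 µM final) preincubated 5 min at room temperature with compound in Tris-HCl pH 7.3, 1 mM EDTA. TVLQ-AMC added to 40 µM final. Fluorescence (ex 364/em 440 nm) read every 15 min for 1 h and at 3 h, in triplicate. Values normalized to the mean 3 h no-inhibitor control set as 100.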

Series [5] shares this target. In words: Inhibition of SARS-CoV-2 3CLpro using TVLQ-AMC probe as substrate at 10 uM preincubated with enzyme for 5 mins followed by substrate addition and measured after 3 hrs for every 15 mins for 1 hr by FRET assay. As to conditions: time 245.0 min. The method in brief:
as §1

The subject of series [6] is Vero C1008. In words: Cytotoxicity against African green monkey Vero E6 cells assessed as effect on nuclei count. In kind it is cell-based. The conditions noted are these: chlorocebus sabaeus.
[7] abbreviates: Severe acute respiratory syndrome coronavirus 2, Vero C1008.

Broadly, the IC50 is the concentration that inhibits the measured activity by half. As to IVERMECTIN [listing 1 of 2 here], the IC50 in the series on SARS-CoV-2 [1] (vero e6) was 6.02 µM; in the series with SARS-CoV-2 [2] (vero e6), 2.7 µM. Moreover, in the series with Vero C1008 [3], the Activity entry is on record as “Toxic”.

What is called inhibition is the change of the read-out against control, counted positive when it falls. In the case of IVERMECTIN [listing 2 of 2 here], the inhibition in series [4] stood at 90%; in series [5], 85%.

As for `Cc1ccc2c(c1)C(=O)N([C@H](Cc1ccccc1)C(=O)N[C@@H](Cc1ccccc1)[C@@H](O)CN1CCN(C[C@H](O)[C@H](Cc3ccccc3)NC(=O)[C@@H](Cc3ccccc3)N3C(=O)c4ccc(C)cc4C3=O)CC1)C2=O`, the values for the IC50 in the series with SARS-CoV-2 [1] (setting [7]) and with SARS-CoV-2 [2] (setting [7]) were 14.7 µM and 10.9 µM, respectively. The inhibition in series [4] was 12%; in series [5] it was 5%. For the same compound, the Activity result in the series with Vero C1008 [6] was “Non-Toxic”.

In the case of `CC(C)(C)OC(=O)N[C@@H](Cc1ccccc1)[C@@H](O)CN1CCC(N2CCCCC2)CC1`, the values for the IC50 in the series on SARS-CoV-2 [1] (setting [7]) and in the series with SARS-CoV-2 [2] (setting [7]) were 10.1 µM and 6.33 µM, respectively. In addition, the inhibition in series [4] amounted to 12%; in series [5], 5%. Further, the Activity entry in the series with Vero C1008 [6] was “Non-Toxic”.

`CC(C)(C)OC(=O)NC(Cc1ccccc1)C(=O)N[C@@H](Cc1ccccc1)[C@@H](O)CN1CCN(Cc2ccc(C(F)(F)F)cc2)CC1` (some centres undefined): in the series with SARS-CoV-2 [1] (setting [7]), the IC50 worked out at 12.5 µM. Further, the inhibition worked out at 12% in series [4] and 5% in series [5]. Moreover, in the series on Vero C1008 [6], the Activity result was “Non-Toxic”.

(Values after ChEMBL document CHEMBL4825754, “Antiviral evaluation of hydroxyethylamine analogs: Inhibitors of SARS-CoV-2 main protease (3CLpro), a virtual screening and simulation approach” (Bioorg Med Chem, 2021).)
